Source: ChEMBL document CHEMBL1157754, “Polyketides from the ascomycete fungus Leptosphaeria sp” (J Nat Prod, 2010)

Legend:
Type in all cases: functional, organism-based
[1] = test system: Microdochium nivale; test: Antifungal activity against Fusarium nivale CGMCC 3.4600 after 48 hrs by Alamar blue assay; settings: CGMCC 3.4600, 48 h
Method in brief: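 Plant-pathogen broth microdilution per NCCLS, in triplicate. F. nivale was grown on PDA, then in broth at 28 °C for 48 h, and suspended at 10^4 hyphae/mL in PDB. Serial dilutions were made from a 4 mg/mL DMSO stock. Alamar blue was the indicator and carbendazim the positive control. After incubation at 28 °C for 48 h, fluorescence was read at 544/590 nm, and IC50 was derived from the inhibition-concentration plot.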

[2] = test system: Pyricularia oryzae; test: Antifungal activity against Pyricularia oryzae CGMCC 3.3283 after 48 hrs by Alamar blue assay; settings: CGMCC 3.3283, 48 h
Method in brief: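 Broth microdilution per NCCLS recommendations, in triplicate. Strain grown on PDA, then in broth at 28 °C for 48 h. Final suspension 10^4 hyphae/mL in PDB. Samples from 4 mg/mL DMSO stock, serially diluted. Alamar blue added as indicator; incubated 28 °C for 48 h. Fluorescence read at Ex/Em 544/590 nm. Inhibition plotted against concentration to give IC50.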

[3] = test system: Aspergillus flavus; test: Antifungal activity against Aspergillus flavus CGMCC 3.0951 after 48 hrs by Alamar blue assay; settings: CGMCC 3.0951, 48 h

Row | SMILES | IC50 [1] | IC50 [2] | IC50 [3]
1 | Cc1cc(CO)c2c(=O)c3c(O)cc(O)cc3oc2c1 [LEPTOSPHAERIN E] | > 150 µM | > 150 µM | > 150 µM
2 | CC1=C[C@H](O)[C@@]2(Oc3cccc(O)c3C2=O)[C@H](C)C1=O [LEPTOSPHAERIN C] | 144 µM | 80.3 µM | 81.4 µM
3 | C[C@@H]1CC(=O)c2c(coc2-c2c(O)cccc2O)[C@H]1O [LEPTOSPHAERIN B] | > 150 µM | > 150 µM | > 150 µM
4 | C[C@@H]1[C@H](O)[C@@H](C)/C=C/C=C/C=C/C=C/C=C/C=C/C=C/[C@H](O[C@@H]2O[C@H](C)[C@@H](O)[C@H](N)[C@@H]2O)C[C@@H]2O[C@](O)(C[C@@H](O)C[C@@H](O)[C@H](O)CC[C@@H](O)C[C@@H](O)CC(=O)O[C@H]1C)C[C@H](O)[C@H]2C(=O)O [AMPHOTERICIN B] |  |  | 3.3 µM
5 | C[C@@H]1C[C@H](O)[C@H]2C(=O)c3c(O)cccc3O[C@]2(C)[C@H]1O [LEPTOSPHAERIN F] | > 150 µM | > 150 µM | > 150 µM
6 | C[C@@H]1CC(O)=C2C(=O)c3c(O)cccc3O[C@]2(C)[C@H]1O [LEPTOSPHAERIN G] | > 150 µM | > 150 µM | 14.8 µM
7 | COC(=O)Nc1nc2ccccc2[nH]1 [CARBENDAZIM] | 2.6 µM | 5 µM | 
8 | Cc1cc(O)c2c(c1O)COc1cccc(O)c1C2=O [LEPTOSPHAERIN D] | 12.5 µM | 18.1 µM | > 150 µM
9 | C[C@@H]1CC(=O)c2c(coc2-c2c(O)cccc2O)[C@@H]1O [LEPTOSPHAERIN A] | > 150 µM | > 150 µM | > 150 µM
